# Bioassay records from PubChem BioAssay.
# PLC-beta3 inh = human PLC-beta3 inhibitors, primary screen, biochemical, fluorescence; actives 0.18% (n = 370,000); inhibition, % at 12.2 µM; 1-phosphatidylinositol 4,5-bisphosphate phosphodiesterase beta-3 (Homo sapiens), Q01970; Purified PLC-beta3, fluorogenic substrate
# Target sequence (Q01970 whole entry, looked up): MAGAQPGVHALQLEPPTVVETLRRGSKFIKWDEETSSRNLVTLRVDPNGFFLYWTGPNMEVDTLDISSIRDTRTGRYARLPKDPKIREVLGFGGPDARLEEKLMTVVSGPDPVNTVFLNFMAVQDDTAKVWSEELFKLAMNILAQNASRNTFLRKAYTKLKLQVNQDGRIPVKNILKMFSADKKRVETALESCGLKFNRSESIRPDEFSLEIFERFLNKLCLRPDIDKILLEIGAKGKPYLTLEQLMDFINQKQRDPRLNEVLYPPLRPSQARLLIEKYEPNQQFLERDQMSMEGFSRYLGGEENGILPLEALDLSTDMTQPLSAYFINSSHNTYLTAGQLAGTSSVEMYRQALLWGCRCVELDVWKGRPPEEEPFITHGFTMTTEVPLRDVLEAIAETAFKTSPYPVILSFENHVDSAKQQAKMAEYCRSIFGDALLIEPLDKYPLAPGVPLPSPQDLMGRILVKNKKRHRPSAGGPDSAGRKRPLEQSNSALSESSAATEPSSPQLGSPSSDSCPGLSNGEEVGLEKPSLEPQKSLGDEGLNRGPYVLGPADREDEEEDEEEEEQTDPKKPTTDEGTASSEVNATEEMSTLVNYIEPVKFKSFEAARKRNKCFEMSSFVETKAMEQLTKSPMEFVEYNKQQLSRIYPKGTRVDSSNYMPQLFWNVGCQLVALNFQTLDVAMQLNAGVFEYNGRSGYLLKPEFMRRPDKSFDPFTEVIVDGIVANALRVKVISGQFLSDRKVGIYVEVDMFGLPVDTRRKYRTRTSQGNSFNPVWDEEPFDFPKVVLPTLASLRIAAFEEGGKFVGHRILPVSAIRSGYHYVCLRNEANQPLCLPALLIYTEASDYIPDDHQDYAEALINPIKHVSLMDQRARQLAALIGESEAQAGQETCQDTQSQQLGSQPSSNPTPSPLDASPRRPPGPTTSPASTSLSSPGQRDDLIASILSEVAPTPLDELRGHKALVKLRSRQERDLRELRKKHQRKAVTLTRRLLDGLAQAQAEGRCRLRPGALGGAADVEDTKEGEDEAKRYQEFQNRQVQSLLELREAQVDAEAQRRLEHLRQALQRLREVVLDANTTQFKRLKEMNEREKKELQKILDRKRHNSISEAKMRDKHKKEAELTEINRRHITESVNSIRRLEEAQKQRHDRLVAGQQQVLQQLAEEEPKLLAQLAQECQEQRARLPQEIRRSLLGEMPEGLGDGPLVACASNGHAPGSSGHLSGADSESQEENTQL
# sPLA2-III inh = human group III sPLA2 inhibitors, primary screen, biochemical, QFRET, BODIPY PC-A2 liposome substrate; QFRET BODIPY PC-A2 liposome hydrolysis, fluorescence; inhibition, % at 12.2 µM; actives 0.56% (n = 370,000); AID 743126, 2013;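 active = inhibition above mean plus 3 SD of compounds lying within the high and low control bounds, cut at about 19% in these data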
# PLCg1 inh = PLC-gamma1 enzyme inhibitors, primary screen, biochemical, fluorescence, purified enzyme; 1-phosphatidylinositol 4,5-bisphosphate phosphodiesterase gamma-1 (Homo sapiens), P19174; fluorogenic substrate; inhibition, % at 12.2 µM; actives 0.84% (n = 370,000); AID 720700, 2013; in the data active = inhibition above about 9.5%
# Tb MetRS inh = T. brucei MetRS inhibitors, primary screen, biochemical, luminescence; purified T. brucei MetRS, ATP depletion, Kinase-Glo luminescence; AID 624268, 2012; inhibition, % at 11.9 µM; actives 0.4% (n = 360,000);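 active = inhibition above a per-plate cutoff of the control wells' mean inhibition plus 3 SD, cut at about 5.5% in these data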
#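 Dosing: 11.9 µM compound single dose, 0.9% DMSO; Assay system: purified T. brucei MetRS enzyme; Measured by: Kinase-Glo luciferase luminescence reporting remaining unconsumed ATP; Schedule: 15 min plus 2 h at 25 °C.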
# DAGLB inh = DAGLB lipase inhibitors, primary screen, biochemical, fluorescence, HTS; Diacylglycerol lipase-beta (Homo sapiens), Q8NCG7; HEK293T DAGLB membrane lysate, EnzChek fluorogenic substrate; inhibition, % at 5.17 µM; actives 0.059% (n = 340,000); in the data active = inhibition above about 34%
# PLCg1 ctr = PLC-gamma1 enzyme inhibitors, counter-screen for PLC-beta3 inhibitor project, biochemical, fluorescence. actives 3.1% (n = 3,300). purified PLC-gamma1, fluorogenic substrate. inhibition, % at 12.3 µM. shares compounds with PLCg1 inh; in the data active = inhibition above about 9.5%
# PLCb3 confirm = PLC-beta3 inhibitor confirmation, biochemical, fluorescence, purified enzyme; shares compounds with PLCg1 inh; fluorogenic substrate fluorescence; inhibition, % at 12.3 µM; actives 1% (n = 3,300); AID 743261, 2014
# sPLA2 confirm = human group III sPLA2 inhibitors, confirmation, biochemical, QFRET, triplicate. shares compounds with sPLA2-III inh. recombinant hGIII-sPLA2, BODIPY PC-A2 QFRET fluorescence. inhibition, % at 12.2 µM. actives 34% (n = 2,000);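 active = mean inhibition across triplicates above the hit cutoff set in the earlier primary screen, cut at about 19% in these data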
# BODIPY interf = 535nm fluorescence optical interference, confirmation, artefact control for HGIII-sPLA2 inhibitor project, biochemical, QFRET; shares compounds with sPLA2-III inh; BODIPY FL product fluorescence interference; inhibition, % at 12.2 µM; actives 8.5% (n = 2,000);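 active = average inhibition above the solvent-only control mean plus 3 SD, cut at about 6% in these data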
# BODIPY interf DR = 535nm fluorescence optical interference, dose response, artefact control for HGIII-sPLA2 inhibitor project, biochemical, QFRET. shares compounds with sPLA2-III inh. BODIPY FL product fluorescence interference, cell-free. IC50, µM. 240 tested, under 10 active. AID 743455, 2014;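 active = IC50 at or below 10 µM; inactive = IC50 above 10 µM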
# Hits are given with their value; n = inactive; x = no result shown; ! = not confirmed by another sample. Shown are actives, neighbours in structure and some others; about 1.9% of the full set was active somewhere. Rule as the data show it, unless noted: active = inhibition above about 11%; inactive = the rest.
SMILES,PLC-beta3 inh,sPLA2-III inh,PLCg1 inh,Tb MetRS inh,DAGLB inh,PLCg1 ctr,PLCb3 confirm,others
C=Cn1ccnc1P(=S)(c1ccn(C)c1)c1nccn1C=C,n,n,14,n,n,n,n,
CN1C[C@H](O)[C@H]2C[C@@H]1c1ccccc1O2,n,n,n,x,x,x,x,
NC(=O)OCCCc1ccccc1,n,n,11,n,n,n,n,
C[N+]1=C(N)NC2=C3CCCCC3ONC2C1 (stereo unspecified),n,n,n,x,x,x,x,
CCCOC(=O)c1ccc(-[n+]2c(-c3ccccc3)cc(-c3ccccc3)cc2-c2ccccc2)cc1,n,26,n,n,n,x,x,sPLA2 confirm=n;BODIPY interf=n
O=P(/C(=N/O)N1CCCCC1)(N1CCOCC1)N1CCOCC1,n,n,9.6,n,n,n,n,
NNCc1ccccc1,n,20!,n,n,n,x,x,sPLA2 confirm=n;BODIPY interf=n
C=Cn1ccnc1P(=S)(c1nccn1C=C)c1nccn1C=C,n,n,n,n,n,x,x,
CN(C)c1ccc(/C=C/[N+](=O)[O-])cc1,n,23,n,n,n,x,x,sPLA2 confirm=n;BODIPY interf=n
c1ccc(CNC2CCCCCCC2)cc1 (tested in a mixture with another compound),n,n,n,n,n,x,x,
O=c1[nH]c(O)c(/C=C2/C=CC(c3cc(Cl)ccc3Cl)=N2)c(=O)[nH]1,n,20,n,n,n,x,x,sPLA2 confirm=n;BODIPY interf=n
N#CC1c2ccccc2-n2nncc2CN1S(=O)(=O)c1ccccc1 (stereo unspecified),n,n,11,n,n,n,n,
COC(=O)C1=C(c2cccc(OCc3ccccc3)c2)C[C@@H]2CC[C@H]1N2C(=O)NCCOc1ccccc1Cl,n,n,n,n,n,x,x,
COc1cccc(NC2=NCCS2)c1,n,n,n,x,x,x,x,
Brc1ccc2c(c1)-n1nncc1CNC2,n,n,n,x,x,x,x,
O=C(c1ccccc1)N1Cc2cc(Br)ccc2-n2nncc2C1,n,n,n,x,x,x,x,
CN1CCN(CCOC2c3ccccc3CSc3ccc(Cl)cc32)CC1 (stereo unspecified),n,n,12,n,n,n,n,
CC(NC(=O)OCc1ccccc1)[P+](=O)O (stereo unspecified),n,n,n,x,x,x,x,
CSCCC(c1nnnn1C1CCCC1)N1CCC(n2c(=O)[nH]c3ccccc32)CC1 (stereo unspecified),n,n,10,n,x,n,n,
NP(=O)(OCCCc1ccccc1)Oc1ccccc1 (stereo unspecified),n,n,n,n,n,x,x,
COc1cc(CC(C)N)c(OC)cc1I (stereo unspecified),n,23.6!,n,n,n,x,x,sPLA2 confirm=n;BODIPY interf=n
CCC(C)N1C(=O)/C(=C\c2cc3c4c(c2)CCCN4CCC3)C(=O)NC1=S (stereo unspecified),n,22,n,n,n,x,x,sPLA2 confirm=33;BODIPY interf=n;BODIPY interf DR=n
O=C1CCCN1C(=O)c1cncc(Br)c1,n,n,n,n,n,x,x,
CC1(C)CN=C(NCc2ccccc2Cl)S1,n,n,12,n,n,n,n,
CN(C=O)CP(=O)(O)CN(C)C=O,13,n,13,n,n,n,n,
SMILES,PLC-beta3 inh,sPLA2-III inh,PLCg1 inh,Tb MetRS inh,DAGLB inh,PLCg1 ctr,PLCb3 confirm,others
COc1ccc(CCNCc2ccccc2)cc1,n,n,n,n,n,x,x,
Nc1cncc(C(=O)O)c1,n,21!,n,n,n,x,x,sPLA2 confirm=n;BODIPY interf=n
O=C(c1cccc(C(F)(F)F)c1)C1CCCN(Cc2ncc[nH]2)C1 (stereo unspecified),n,n,n,n,x,x,x,
Nc1ncnc2c1ncn2[C@@H]1O[C@H](COP(=O)(O)CP(=O)(O)O)[C@@H](O)[C@H]1O,n,n,73,n,n,79,n,
CCC(C)N1C(=O)/C(=C\c2ccc(N3CCCCCC3)cc2)C(=O)NC1=S (stereo unspecified),n,n,n,n,n,x,x,
CCNC(=O)[C@H]1O[C@@H](n2cnc3c(N)ncnc32)[C@H](O)[C@@H]1O,n,n,n,n,n,x,x,
N#CCC[C@@H]1CC[C@]2(CCCN(Cc3ccccn3)C2)O1,n,n,n,x,x,x,x,
COc1ccc(CCNCc2c(OC)ccc3ccccc23)cc1,n,n,9.6,n,n,37,n,
CN(C)c1ccccc1,n,n,n,n,n,x,x,
CCn1ccnc1CN1CCCC(C(=O)c2cccc(C(F)(F)F)c2)C1 (stereo unspecified),n,n,11,n,n,n,n,
CN1c2ccc(Br)cc2[C@@H]2NCC[C@@H]2[C@@H]1CO,n,n,n,x,x,x,x,
COC(=O)C1=C(c2ccc(-c3ccccc3)c(F)c2)C[C@@H]2CC[C@H]1N2C(=O)NCCOc1ccccc1,n,n,10,n,n,n,n,
O=P(OCCCl)(OCCCl)OCCCl,n,n,n,x,x,x,x,
COc1ccccc1CCNC1CCCC(C)C1 (stereo unspecified),n,23,n,n,n,x,x,sPLA2 confirm=n;BODIPY interf=n
C/C(=N\N1CCN(C)CC1)c1c(O)[nH]c(=O)[nH]c1=O,n,20,n,n,n,x,x,sPLA2 confirm=n;BODIPY interf=n
O=C1C(=O)c2ccccc2-c2ccccc21,n,n,57,38,n,43,n,
COCCNC(=O)N1[C@H]2CC[C@@H]1C(C(=O)OC)=C(c1ccc(-c3ccccc3)c(F)c1)C2,n,n,n,n,n,x,x,
COC(=O)C1=C(c2cccc(OCc3ccccc3)c2)C[C@@H]2CC[C@H]1N2C(=O)NCCOc1ccccc1,n,n,10,n,n,n,n,
